Measured values taken from ChEMBL document CHEMBL1166011, “A bastadin with potent and selective delta-opioid receptor binding affinity from the Australian sponge Ianthella flabelliformis” (J Nat Prod, 2010).
Active and inactive are the calls of the source. The rule behind the calls is not given here.

Experiments:
Cavia porcellus [1] = species: Cavia porcellus; experiment: Selectivity for guinea pig delta opioid receptor over guinea pig mu opioid receptor
Cavia porcellus [2] = species: Cavia porcellus; experiment: Displacement of [3H]U69593 from kappa opioid receptor in guinea pig cerebellum at 100 uM by beta plate scintillation counting; type: tissue-based
Outline: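 Pooled guinea pig cerebellum membranes (Tris·HCl pH 7.4, endogenous ligands removed at 37 °C 45 min). 1 nM [3H]U69593, 190 µg protein, 10 µM naloxone for nonspecific binding; 90 min rt. Tested up to 100 µM, 2% final DMSO. Filtration onto glass fiber B mats presoaked in 0.01% polyethylenimine; % activity from specific binding.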

[3] = Displacement of [3H]DPDPE from delta opioid receptor in guinea pig forebrain by beta plate scintillation counting; parameters: species or system Cavia porcellus
Outline: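 Delta binding on pooled guinea pig forebrain membranes with 1 nM [3H]DPDPE, 315 µg protein, 10 µM naloxone for nonspecific binding; 90 min rt, filtration onto glass fiber B mats. Concentration-response over 11 treatment levels, 2% final DMSO. IC50 and Ki from nonlinear least-squares fitting, model testing by ANOVA.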

Cavia porcellus [4] = species: Cavia porcellus; experiment: Selectivity for guinea pig delta opioid receptor over guinea pig kappa opioid receptor
Cavia porcellus [5] = species: Cavia porcellus; experiment: Displacement of [3H]DAMGO from mu opioid receptor in guinea pig forebrain at 100 uM by beta plate scintillation counting
Outline: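 Guinea pig forebrain membranes (pooled, homogenized in 50 mM Tris·HCl pH 7.4, preincubated 37 °C 45 min to strip endogenous ligands, washed). 1 nM [3H]DAMGO, 315 µg protein, nonspecific binding with 10 µM naloxone; 90 min rt. Compound at 100 µM in 2% final DMSO. Filtration onto glass fiber B mats. % activity = 100 − % control, specific binding.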

[6] = Displacement of [3H]DAMGO from mu opioid receptor in guinea pig forebrain by beta plate scintillation counting
[7] = Displacement of [3H]U69593 from kappa opioid receptor in guinea pig cerebellum by beta plate scintillation counting
Cavia porcellus [8] = species: Cavia porcellus; experiment: Displacement of [3H]DPDPE from delta opioid receptor in guinea pig forebrain at 100 uM by beta plate scintillation counting
Outline: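 Pooled guinea pig forebrain membranes, Tris·HCl pH 7.4 prep with 37 °C 45 min preincubation to remove endogenous ligands. 1 nM [3H]DPDPE, 315 µg membrane protein, 10 µM naloxone defines nonspecific binding; 90 min rt. Single 100 µM screen, 2% final DMSO. Glass fiber B filtration, scintillation counting. % activity = 100 − % control.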

SMILES | Selectivity ratio (Cavia porcellus [1]) | Activity (Cavia porcellus [2]) | IC50 [3] | Ki [3] | Selectivity ratio (Cavia porcellus [4]) | inhibition (Cavia porcellus [5]) | Ki [6] | Ki [7] | inhibition (Cavia porcellus [8])
O=C1NCC(O)c2ccc(c(Br)c2)Oc2cc(ccc2O)CCNC(=O)/C(=N/O)C(O)c2cc(Br)c(c(Br)c2)Oc2cc(cc(Br)c2OS(=O)(=O)O)C/C1=N\O (stereo not given) [BASTADIN 26] | > 1000 | inactive | 206 nM | 100 nM | > 1000 | inactive | – | – | –
C=CCN1CC[C@]23c4c5ccc(O)c4O[C@H]2C(=O)CC[C@@]3(O)[C@H]1C5 [NALOXONE] | – | – | – | 30 nM | – | – | 3.9 nM | 2.6 nM | –
O=C1N/C=C/c2ccc(c(Br)c2)Oc2cc(ccc2OS(=O)(=O)O)CCNC(=O)/C(=N/O)C(O)c2cc(Br)c(c(Br)c2)Oc2cc(cc(Br)c2O)C/C1=N\O (stereo not given) | – | inactive | – | – | – | 39% | – | – | 86%
O=C1N/C=C/c2ccc(c(Br)c2)Oc2cc(ccc2OS(=O)(=O)O)CCNC(=O)/C(=N/O)Cc2cc(Br)c(c(Br)c2)Oc2cc(cc(Br)c2O)C/C1=N\O | – | inactive | – | – | – | 57% | – | – | 87%
